What all share (assay type): cell-based
For one data set, the system named is HEK293T. Description: Modulation of Gal4-fused VP16 expressed in HEK293T cells co-transfected with UAS repoter gene assessed as decrease in luciferase activity at 1.55 to 15 uM incubated for 18 hrs by luciferase reporter gene assay. The conditions noted are these: Human alphaherpesvirus 2, filed as modulator, dose 1.55-15 µM. Summed up:
(§1)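 Constitutive control: cells transfected (Lipofectamine 2000) with Gal4-VP16 expression plasmid (2 μg) plus 5xUAS-luciferase reporter (2 μg), 18 h; replated 10,000 cells/well, 4 h; ligand or vehicle in quadruplicate for 18 h; luciferase read by Britelite Plus; signal as fold change over vehicle-treated cells. Mean ± s.e.m. (n=4); one-way ANOVA versus vehicle.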

Data set [1] deals with Nuclear receptor subfamily 4 group A member 2 (Homo sapiens) (UniProt P43354). Description: Modulation of full length human Nurr1 expressed in […] cells co-transfected with luciferase reporter plasmid harboring NBRE response element assessed as decrease in luciferase activity at 1.55 to 15 uM incubated for 18 hrs by luciferase reporter gene assay. The note with it: SKNBE2, filed as modulator, dose 1.55-15 µM. Summed up:
(§2)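 Cells transfected (Lipofectamine 2000, 18 h) with full-length Nurr1 expression plasmid (2 μg) and 3xNBRE- or 3xNurRE-luciferase reporter (6 μg), no internal control normalisation; replated 10,000 cells/well, 4 h; ligand or vehicle in quadruplicate for 18 h; Britelite Plus luminescence as fold change over vehicle. Mean ± s.e.m. (n=4); one-way ANOVA versus vehicle.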

In data set [2] the test system is PC-12. In words: Modulation of Gal4-fused VP16 expressed in PC12 cells co-transfected with UAS repoter gene assessed as decrease in luciferase activity at 1.55 to 15 uM incubated for 18 hrs by luciferase reporter gene assay. The note with it: Human alphaherpesvirus 2, filed as modulator, dose 1.55-15 µM. Summed up:
as §1

The target of data set [3] is Nuclear receptor subfamily 4 group A member 2 (Homo sapiens) (UniProt P43354). Description: Modulation of full length human Nurr1 expressed in HEK293T cells co-transfected with luciferase reporter plasmid harboring NurRE response element assessed as decrease in luciferase activity at 1.55 to 15 uM incubated for 18 hrs by luciferase reporter gene assay. The conditions noted are these: filed as modulator, dose 1.55-15 µM. In short, it runs like this:
as §2

In the next data set the test system is HEK-293T. Description: Cytotoxicity in human HEK293T cells assessed as reduction in cell viability at 1.55 to 15 uM incubated for 18 hrs by Cell Titer-Glo assay. The note with it: dose 1.55-15 µM. In short, it runs like this:
(§3)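 Cells seeded 1.5 million per 10-cm dish; next day replated at 10,000 cells/well in 384-well format, 4 h, then ligand or vehicle (water, ethanol or DMSO by ligand) added in quadruplicate for 18 h; viability read by CellTiter-Glo luminescence. Mean ± s.e.m. (n=4), generally 2 independent experiments; one-way ANOVA versus vehicle.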

In data set [4] the target is Nuclear receptor subfamily 4 group A member 2 (Homo sapiens) (UniProt P43354). Description: Modulation of full length human Nurr1 expressed in PC-12 cells co-transfected with luciferase reporter plasmid harboring NBRE response element assessed as decrease in luciferase activity at 1.55 to 15 uM incubated for 18 hrs by luciferase reporter gene assay. The note with it: filed as modulator, dose 1.55-15 µM. Summed up: as §2
Nuclear receptor subfamily 4 group A member 2 (Homo sapiens), sequence (P43354 whole entry): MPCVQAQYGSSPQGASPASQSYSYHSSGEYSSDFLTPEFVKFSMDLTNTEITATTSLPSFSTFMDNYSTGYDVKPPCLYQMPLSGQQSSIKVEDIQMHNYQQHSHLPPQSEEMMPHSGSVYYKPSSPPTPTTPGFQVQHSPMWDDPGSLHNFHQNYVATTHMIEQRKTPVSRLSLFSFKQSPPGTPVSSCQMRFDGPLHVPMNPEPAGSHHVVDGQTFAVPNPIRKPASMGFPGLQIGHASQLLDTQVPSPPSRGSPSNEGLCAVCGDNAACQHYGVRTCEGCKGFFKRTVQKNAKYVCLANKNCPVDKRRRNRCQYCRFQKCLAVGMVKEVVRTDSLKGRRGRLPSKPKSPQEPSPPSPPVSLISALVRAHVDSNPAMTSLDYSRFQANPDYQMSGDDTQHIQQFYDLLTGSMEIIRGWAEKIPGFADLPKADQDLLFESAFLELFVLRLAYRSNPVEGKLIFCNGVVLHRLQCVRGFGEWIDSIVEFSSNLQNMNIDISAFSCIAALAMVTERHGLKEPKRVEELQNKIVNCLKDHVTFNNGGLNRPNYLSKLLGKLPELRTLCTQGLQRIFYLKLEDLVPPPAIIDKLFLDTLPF

Data set [5] has the same target. In words: Modulation of full length human Nurr1 expressed in HEK293T cells co-transfected with luciferase reporter plasmid harboring NBRE response element assessed as decrease in luciferase activity at 1.55 to 15 uM incubated for 18 hrs by luciferase reporter gene assay. The conditions noted are these: filed as modulator, dose 1.55-15 µM. In short, it runs like this: as §2

The next data set has as its system SK-N-BE(2). Description: Cytotoxicity in human SKNBE2 cells assessed as reduction in cell viability at 1.55 to 15 uM incubated for 18 hrs by Cell Titer-Glo assay. The conditions noted are these: dose 1.55-15 µM. In short, it runs like this:
as §3

A further data set has as its system SKNBE2. In words: Modulation of Gal4-fused VP16 expressed in SKNBE(2) cells co-transfected with UAS repoter gene assessed as decrease in luciferase activity at 1.55 to 15 uM incubated for 18 hrs by luciferase reporter gene assay. The conditions noted are these: Human alphaherpesvirus 2, filed as modulator, dose 1.55-15 µM. Summed up: as §1
The subject of data set [6] is PC-12. In words: Cytotoxicity in rat PC-12 cells assessed as reduction in cell viability at 1.55 to 15 uM incubated for 18 hrs by Cell Titer-Glo assay. The note with it: pc-12, 18 h, dose 1.55-15 µM. Summed up:
as §3

The target of data set [7] is Nuclear receptor subfamily 4 group A member 2 (Homo sapiens) (UniProt P43354). In words: Modulation of full length human Nurr1 expressed in […] cells co-transfected with luciferase reporter plasmid harboring NurRE response element assessed as decrease in luciferase activity at 1.55 to 15 uM incubated for 18 hrs by luciferase reporter gene assay. The conditions noted are these: SKNBE2, filed as modulator, dose 1.55-15 µM. In short, it runs like this: as §2

The structures appear in SMILES notation. Calls of active or inactive are those of the source. The rule behind the calls is not given here.

As to `CC[C@@]1(O)C(=O)OCc2c1cc1n(c2=O)Cc2cc3ccccc3nc2-1` [CAMPTOTHECIN], the result (with HEK293T; in data set [1]; in the data set on PC-12 [2]; in data set [3]; in [4]; in data set [5]) was Active. Besides, the result (in the data set on SKNBE2; in [7]) was Active. In addition, the Activity result in the data set on HEK-293T, in the data set on SK-N-BE(2) and in the data set on PC-12 [6] was “Toxic” in each case.

The values above are taken from ChEMBL document CHEMBL5030505, “Assessment of NR4A Ligands That Directly Bind and Modulate the Orphan Nuclear Receptor Nurr1” (J Med Chem, 2020).
